Screening data as filed in PubChem.
KCNQ1 pot = potentiates or activates the human KCNQ1 potassium channel; P51787; CHO-K1 KCNQ1, thallium flux FluxOR fluorescence; stronger effect = higher value; B-score at 10 µM; 310,000 compounds, 0.35% hits; AID 2648;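 active = fluorescence ratio B-score, a plate-corrected score, at least three library SD, with initial intensity B-score within 5 SD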
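Assay system: CHO-K1 cells stably expressing KCNQ1; Medium: assay buffer with matched DMSO; Also added: K+/Tl+ depolarizing stimulus; Dosing: single dose; Timing: dye 90 min, compound 20 min, room temperature; Measured by: kinetic FluxOR thallium fluorescence, 10-s 1-Hz baseline, 110-s post-stimulus read; Read-out: peak-minus-minimum fluorescence over initial fluorescence, negative-control normalized, B-scored.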
KCNK9 inh = inhibitors of human KCNK9 two-pore domain potassium channel | Q9NPC2 | HEK293 KCNK9, FluxOR thallium flux fluorescence; stronger effect = lower value | B-score at 10 µM | 310,000 compounds, 1.2% hits;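 active = ratio B-score over 3 SD below the library mean, with starting fluorescence within 5 SD of its mean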;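 also: negative B-score means less thallium flux so channel inhibition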
Kir21 block = Kir2.1 (mouse) channel inhibition; HEK293-Kir2.1, FluxOR thallium flux fluorescence; stronger effect = lower value; B-score at 10 µM; 310,000 compounds, 0.85% hits; P35561;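 active = fluorescence ratio B-score at or below minus 3 SD of library scores, with starting-brightness B-score within 2 SD, cut at about -4.2 in these data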;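 also: channel flux triggered by added potassium and thallium sulfate stimulus; B-score of peak minus minimum fluorescence over baseline after thallium stimulus; more negative B-score means stronger Kir2.1 block with less thallium influx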
hERG rescue = hERG (human) protection from proarrhythmic block; CHO-hERG, FluxOR thallium flux, dofetilide IC70 present; 310,000 compounds, 0.51% hits; Q12809; activation (rescue from dofetilide block), less the hit threshold, % at 10 µM;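 active = activation above the mean of controls blocked by dofetilide plus 5 SD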;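 also: thallium influx through hERG after potassium depolarization seen as dye fluorescence rise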
Target sequence (Q12809 whole entry, looked up): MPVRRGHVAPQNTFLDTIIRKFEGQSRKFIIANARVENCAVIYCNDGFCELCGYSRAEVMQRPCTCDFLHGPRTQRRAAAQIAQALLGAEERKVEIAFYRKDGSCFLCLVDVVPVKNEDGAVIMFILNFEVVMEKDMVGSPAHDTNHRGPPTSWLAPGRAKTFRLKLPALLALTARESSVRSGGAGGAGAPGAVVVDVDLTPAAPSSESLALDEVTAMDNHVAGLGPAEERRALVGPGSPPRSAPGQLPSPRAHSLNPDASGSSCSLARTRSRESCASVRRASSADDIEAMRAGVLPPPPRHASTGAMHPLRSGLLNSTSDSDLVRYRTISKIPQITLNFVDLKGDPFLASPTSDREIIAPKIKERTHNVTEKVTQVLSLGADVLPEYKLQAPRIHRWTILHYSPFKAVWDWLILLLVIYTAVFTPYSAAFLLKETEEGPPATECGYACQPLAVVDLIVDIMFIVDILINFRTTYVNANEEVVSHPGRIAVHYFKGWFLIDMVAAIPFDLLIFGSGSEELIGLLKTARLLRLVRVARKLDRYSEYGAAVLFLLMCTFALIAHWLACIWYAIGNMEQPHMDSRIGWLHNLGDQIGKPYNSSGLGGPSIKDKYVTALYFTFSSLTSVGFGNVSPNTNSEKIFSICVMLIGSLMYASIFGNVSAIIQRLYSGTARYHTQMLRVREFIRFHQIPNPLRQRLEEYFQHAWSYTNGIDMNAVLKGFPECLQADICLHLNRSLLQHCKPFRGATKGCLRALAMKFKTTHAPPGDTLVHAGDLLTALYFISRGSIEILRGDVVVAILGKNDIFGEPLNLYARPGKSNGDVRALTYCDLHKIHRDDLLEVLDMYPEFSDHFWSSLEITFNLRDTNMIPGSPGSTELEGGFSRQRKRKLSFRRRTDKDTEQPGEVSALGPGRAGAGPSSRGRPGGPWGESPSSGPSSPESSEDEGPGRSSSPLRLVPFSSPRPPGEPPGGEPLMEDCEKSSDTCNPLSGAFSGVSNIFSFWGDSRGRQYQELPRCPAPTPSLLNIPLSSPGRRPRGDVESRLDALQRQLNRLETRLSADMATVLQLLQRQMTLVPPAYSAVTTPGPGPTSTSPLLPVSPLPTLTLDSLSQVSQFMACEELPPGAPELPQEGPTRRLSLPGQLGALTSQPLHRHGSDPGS
KCNK3 block = human KCNK3 channel inhibition, primary screen. O14649. CHO-KCNK3 thallium flux, FluxOR fluorescence; stronger effect = lower value. B-score at 10 µM. 340,000 compounds, 0.84% hits. AID 602410;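 active = B-score under library mean minus 4 SD, starting fluorescence ratio at most library mean plus 5 SD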;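 also: more negative B-score means stronger inhibition of thallium flux through KCNK3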
KCNQ1 block = human KCNQ1 channel inhibition. CHO-K1 KCNQ1, FluxOR thallium flux fluorescence; stronger effect = higher value. 310,000 compounds, 1.3% hits. AID 2642. P51787. B-score at 10 µM;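 active = compounds whose thallium flux B-score, printed positive for inhibition, exceeds three library SD while starting fluorescence stays within three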;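 also: channel opened by potassium depolarization with thallium stimulus after 20 min compound exposure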
KCNK9 block conf = confirmation of human KCNK9 potassium channel inhibitors; shares compounds with KCNK9 inh; HEK293 KCNK9 cells, FluxOR thallium flux fluorescence; inhibition, % at 10 µM; 4,900 compounds, 43% hits;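 active = thallium signal inhibited by more than 5 SD of the compound-free buffer control wells, on both duplicate plates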;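 also: 0% = assay buffer control wells without compound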
Kir21 sel = mouse Kir2.1 off-target activity of KCNK9 modulators. Kir2.1 cells, FluxOR thallium flux fluorescence. 4,900 compounds, 4% hits. inhibition, % at 10 µM. shares compounds with KCNK9 inh;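 active = thallium signal drop more than 5 SD beyond the mean of the no-compound control wells, seen in both duplicate plates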;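 also: signal is fluorescence rise after thallium addition divided by baseline fluorescence; plate controls were assay buffer only for no effect and full block by chlorpromazine control for full effect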
KCNK9 uninduced = non-induced cell nonspecific activity of KCNK9 modulators | shares compounds with KCNK9 inh | inhibition, % at 10 µM | non-induced KCNK9-HEK293, FluxOR thallium flux | 4,900 compounds, 40% hits;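 active = thallium signal drop beyond 5 SD of the untreated control mean, on both duplicate plates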;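 also: plate controls were buffer only IC0 wells for no effect and SID17386958 at its maximal inhibitory level for full effect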
* marks the source's active call; other numbers are inactive results; i = inactive; . = no result given. An excerpt weighted towards active compounds, which were near 3.8% of everything screened.

SMILES	KCNQ1 pot	KCNK9 inh	Kir21 block	hERG rescue	KCNK3 block	KCNQ1 block	KCNK9 block conf	Kir21 sel	KCNK9 uninduced
COc1ccccc1OCC(=O)/C=C1/N(C)c2ccccc2C1(C)C	i	i	-2	-23	i	i	.	.	.
COc1ccc(NC(=O)c2ccc(-c3ccc([N+](=O)[O-])cc3)o2)cc1OC	i	-16*	-0.13	-8	i	i	56%*	i	26%*
O=C(CSc1nc2ccccc2c(=O)n1-c1ccccc1)N1CCc2ccccc21	i	i	-0.37	-12	i	i	.	.	.
COc1cc2[nH]c(=S)n(CCN3CCOCC3)c(=O)c2cc1OC	i	i	-0.63	2	i	i	.	.	.
O=C(Nc1ccc(F)cc1)NC1CCCCCCC1	i	i	-0.18	-7	i	i	.	.	.
CN1CCN(c2nc(-c3cccs3)nc3ccccc23)CC1	i	i	0.45	-12	i	i	.	.	.
O=C(NCC1CCCCC1)c1cc2ccccc2cc1O	i	i	1.3	-11	i	i	.	.	.
O=C(N/N=C/c1ccc(O)cc1O)c1ccc(CN2C(=O)c3cccc4cccc2c34)cc1	i	-12*	0.34	-12	-12*	i	37%*	i	33%*
Cc1nn2c(NCc3ccccn3)cc(C(C)(C)C)nc2c1-c1ccccc1	i	i	0.81	-10	i	i	i	i	i
COc1cccc(OCCOCCOc2ccc(C)cc2[N+](=O)[O-])c1	i	i	0.02	-10	i	i	i	i	i
COc1cccc(C(=O)NCCS(=O)(=O)N2CCCCCC2)c1	i	i	-1.5	-8	i	i	.	.	.
COc1cccc(OCCNc2cc(Cl)ccc2[N+](=O)[O-])c1	i	-12*	-0.64	-20	i	i	54%*	i	34%*
CN(C)c1nc(NCc2ccccc2)nc(N/N=C/c2ccc(Cl)cc2Cl)n1	i	i	0.01	-18	i	i	i	i	i
CCC(=NCCc1c(C)[nH]c2ccccc12)C1=C(O)CC(c2ccccc2)CC1=O (configuration not stated)	i	i	-0.65	-6	i	i	i	i	i
O=C(Oc1ccc2ccccc2c1Cl)N1CCCCCC1	i	-13*	0.19	-5	i	i	37%*	i	28%*
COc1ccc(CN(C)C(=O)c2ccc(OCC(=O)Nc3cccc(C(F)(F)F)c3)c(OC)c2)c(OC)c1	i	i	-0.77	-10	i	i	.	.	.
O=C(COC(=O)c1ccccc1C(=O)c1ccccc1)Nc1ccc(SC(F)F)cc1	i	-12*	0.28	-10	i	i	i	i	32%*
Cn1ncc2c(N3CCN(c4ccccc4F)CC3)ncnc21	i	i	-0.1	-4	i	i	.	.	.
O=C(CSc1nc2ccccc2c(=O)n1-c1ccccc1)N1CCCc2ccccc21	i	i	1	-4	i	i	i	i	i
O=C1C=C(c2cccc3c2sc2ccccc23)C[C@@H](c2ccc(Cl)cc2)C1	.	.	.	.	i	.	.	.	.
Cc1ccc(C2C(C#N)=C(N)OC3=C2C(=O)CCC3)s1 (configuration not stated)	i	i	-0.05	-5	i	i	.	.	.
Cc1nn(CC(=O)N2CCN(c3ccccc3)CC2)c(=O)c2ccccc12	i	i	0.32	-5	i	i	.	.	.
CCOCCCNC(=O)c1cc2c(s1)-c1ccccc1SC2	i	i	0.07	-11	i	i	.	.	.
O=[N+]([O-])c1ccc(Oc2c(F)c(F)nc(N3CCCC3)c2F)cc1	i	i	-0.8	-4	i	7*	i	i	i
Cc1cc(NC(=O)CSc2nnnn2-c2ccccc2C)no1	i	i	1.5	-2	i	i	.	.	.
SMILES	KCNQ1 pot	KCNK9 inh	Kir21 block	hERG rescue	KCNK3 block	KCNQ1 block	KCNK9 block conf	Kir21 sel	KCNK9 uninduced
C=CCN1CCc2nc(N)sc2CC1	.	.	.	.	i	.	.	.	.
N#C/C(=C/c1ccc(N2CCOCC2)o1)c1ccc(Cl)cc1	i	-10*	0.2	-23	i	i	74%*	38%*	80%*
CC(=O)c1ccccc1OCC(O)CN1CCN(CCN2C(=O)c3cccc4cccc(c34)C2=O)CC1 (configuration not stated)	i	i	0.9	-20	i	i	.	.	.
COc1ccc(NC(=S)N(CCCN2CCOCC2)C(C)c2cc3cccc(OC)c3o2)cc1 (configuration not stated)	i	i	0.75	-14	i	i	.	.	.
COc1ccc(OC)c(NS(=O)(=O)c2cccc3cccnc23)c1	i	i	-0.31	-4	i	i	.	.	.
O=c1cc(-c2ccc(Br)cc2)[nH][nH]1	i	i	1.2	-7	i	i	.	.	.
N#CCCn1cc(C(=O)Nc2ccc([N+](=O)[O-])cc2)c(-c2cccs2)n1	i	i	0.02	-11	i	i	.	.	.
CCOc1ccc(N(C(=O)c2snc(C(N)=O)c2N)C(C)C(=O)NC2CCCCC2)cc1 (configuration not stated)	i	i	0.04	-5	i	i	.	.	.
COC(=O)c1cccc(C(=O)N2CCCC(Nc3ccc(C)c(C)c3)C2)c1 (configuration not stated)	i	i	-1.8	-10	i	i	i	i	i
CCCCNc1c(-c2ccc(SC3CCCCC3)cc2)nc2ccccn12	i	i	0.12	-23	i	i	.	.	.
Cc1noc2ncnc(N3CCCC3)c12	i	i	0.04	-6	i	i	.	.	.
Cc1noc(C)c1CSc1nc2ccccc2c(=O)n1-c1ccc(F)cc1F	i	i	-0.55	-7	i	i	i	i	25%*
CC(=O)Nc1ccc(OS(=O)(=O)c2ccccc2C)cc1	i	i	1.5	-4	i	i	.	.	.
Cc1[nH]c2ccccc2c1/C=N/NC(=O)c1cc(-c2cccs2)[nH]n1	i	-10*	1.2	-10	i	i	i	i	i
